Test results: ChEMBL document CHEMBL1275449, “Potent in vitro antifungal activities of naturally occurring acetylenic acids” (Antimicrob Agents Chemother, 2008)
In brackets after ≈: the same amount, converted by molar mass. Activity calls are given as the source filed them. The rule behind the calls is not given here.

Experiments:
[1] = system: Cryptococcus neoformans; experiment: Antifungal activity against Cryptococcus neoformans ATCC 66031 after 72 hrs by CLSI method; assay type: functional, organism-based; conditions: ATCC 66031, 72 h
Summary of the method: (§1)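 SD broth replaced RPMI because growth in RPMI was poor; other CLSI conditions were kept. Inoculum was 1.5 × 10³ CFU/ml from colonies on SD agar, checked by plating. Twofold serial dilutions (11 concentrations) in 20% DMSO-saline were tested in duplicate. OD530 was read before and after incubation at 35°C for 72 h. Percent growth gave IC50; the MIC is the lowest concentration with no detectable growth.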

[2] = system: Candida albicans; experiment: Antifungal activity against Fluconazole resistant Candida albicans clinical isolate 17 after 48 hrs by CLSI method; assay type: functional, organism-based
Summary of the method: (§2)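 CLSI broth microdilution. Colonies from 24–72 h SD agar suspended in saline and sized by OD630 standard curve. Inoculum 1.5 × 10³ CFU/ml (final) in RPMI 1640 (0.2% dextrose, 0.03% glutamine, 0.165 M MOPS, pH 7.0). Twofold dilutions (11 levels) from 20% DMSO-saline, in duplicate. 35°C for 48 h, OD530 read before and after. IC50 fitted from % growth. MIC: no detectable growth. MFC: subculture onto SD agar.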

[3] = system: Candida albicans; experiment: Antifungal activity against Fluconazole resistant Candida albicans isolate 1 at 542.7 uM after 48 hrs by CLSI method; assay type: functional, organism-based
Summary of the method: (§3)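 Candida in CLSI broth microdilution. Saline colony suspension set to 1.5 × 10³ CFU/ml (final) in MOPS-buffered RPMI 1640, pH 7.0. Test agent given as twofold serial dilutions in 20% DMSO-saline, duplicate wells. 35°C for 48 h. Growth read as OD530 before and after incubation. Percent inhibition scored at the highest test concentration.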

[4] = system: Nakaseomyces glabratus; experiment: Antifungal activity against Candida glabrata ATCC 90030 at 542.7 uM after 48 hrs by CLSI method; assay type: functional, organism-based
Summary of the method: (§4)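 Candida inocula came from 24–72-h SD agar colonies suspended in saline. They were diluted by OD630 standard curve into RPMI 1640 (0.2% dextrose, 0.03% glutamine, 0.165 M MOPS, pH 7.0) to 1.5 × 10³ CFU/ml. Compounds were run as 11 twofold dilutions in 20% DMSO-saline, in duplicate, at 35°C for 48 h, with OD530 read before and after. Percent growth at the top concentration, IC50, MIC, and MFC (SD agar plating) were derived.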

[5] = system: Candida albicans; experiment: Antifungal activity against Fluconazole resistant Candida albicans clinical isolate 1 after 48 hrs by CLSI method; assay type: functional, organism-based; summary of the method: as §2
[6] = system: Aspergillus fumigatus; experiment: Antifungal activity against Aspergillus fumigatus ATCC 204305 at 542.7 uM after 48 hrs by CLSI method; assay type: functional, organism-based
[7] = system: Candida albicans; experiment: Antifungal activity against Candida albicans ATCC 14053 after 48 hrs by CLSI method; assay type: functional, organism-based; conditions: ATCC 14053, 48 h; summary of the method: as §2
[8] = system: Trichophyton mentagrophytes; experiment: Antifungal activity against Trichophyton mentagrophytes ATCC MYA-4439 by CLSI method; assay type: functional, organism-based
Summary of the method: (§5)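 Growth scraped from 1- to 6-week-old potato dextrose slants and filtered through Miracloth. Diluted in 5% Alamar blue-RPMI 1640 (MOPS pH 7.0) to 2.7 × 10⁴ CFU/ml. Eleven twofold dilutions in duplicate. Fluorescence at 544 nm excitation/590 nm emission read before and after 35°C, 5 days. IC50 fitted from percent growth. MIC taken as no detectable growth; MFC from clear or blue wells plated on PD agar.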

[9] = system: Candida albicans; experiment: Antifungal activity against Candida albicans ATCC 32354 after 48 hrs by CLSI method; assay type: functional, organism-based; conditions: ATCC 32354, 48 h; summary of the method: as §2
[10] = system: Trichophyton mentagrophytes; experiment: Antifungal activity against Trichophyton mentagrophytes ATCC 9533 by CLSI method; assay type: functional, organism-based; summary of the method: as §5
[11] = system: Candida tropicalis; experiment: Antifungal activity against Candida tropicalis ATCC 750 after 48 hrs by CLSI method; assay type: functional, organism-based; conditions: ATCC 750, 48 h
Summary of the method: (§6)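 Yeast suspensions made from 3-5 colonies off 24-72 h SD agar plates in saline. They were diluted by OD630 standard curve in RPMI 1640 (0.2% dextrose, 0.03% glutamine, 0.165 M MOPS, pH 7.0) to 1.5 × 10³ CFU/ml. Twofold dilutions (11 concentrations, 20% DMSO-saline) run in duplicate. OD530 read before and after 35°C, 48 h. Line values are top test concentrations; no-growth endpoints give MIC/MFC.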

[12] = system: Trichophyton mentagrophytes; experiment: Antifungal activity against Trichophyton mentagrophytes ATCC 9533 at 542.7 uM after 5 days by CLSI method; assay type: functional, organism-based
[13] = system: Trichophyton mentagrophytes; experiment: Antifungal activity against Trichophyton mentagrophytes ATCC MYA-4439 at 542.7 uM after 5 days by CLSI method; assay type: functional, organism-based
[14] = system: Candida albicans; experiment: Antifungal activity against Candida albicans assessed as inhibition of growth at 100 uM; assay type: functional, organism-based
[15] = system: Candida tropicalis; experiment: Antifungal activity against Candida tropicalis ATCC 750 at 542.7 uM after 48 hrs by CLSI method; assay type: functional, organism-based; summary of the method: as §6
[16] = system: Candida parapsilosis; experiment: Antifungal activity against Candida parapsilosis ATCC 22019 at 542.7 uM after 48 hrs by CLSI method; assay type: functional, organism-based; summary of the method: as §6
[17] = system: Aspergillus niger; experiment: Antifungal activity against Aspergillus niger ATCC 16404 at 542.7 uM after 48 hrs by CLSI method; assay type: functional, organism-based
[18] = system: Candida albicans; experiment: Antifungal activity against Candida albicans ATCC 14053 at 542.7 uM after 48 hrs by CLSI method; assay type: functional, organism-based
[19] = system: Candida albicans; experiment: Antifungal activity against Candida albicans ATCC 200955 after 48 hrs by CLSI method; assay type: functional, organism-based; conditions: ATCC 200955, 48 h; summary of the method: as §2
[20] = system: Candida albicans; experiment: Antifungal activity against Candida albicans ATCC 60193 after 48 hrs by CLSI method; assay type: functional, organism-based; conditions: ATCC 60193, 48 h; summary of the method: as §2
[21] = system: Cryptococcus neoformans; experiment: Antifungal activity against Cryptococcus neoformans ATCC 90113 after 72 hrs by CLSI method; assay type: functional, organism-based; conditions: ATCC 90113, 72 h; summary of the method: as §1
[22] = system: Aspergillus niger; experiment: Antifungal activity against Aspergillus niger ATCC 16404 after 48 h by CLSI method; conditions: ATCC 16404, 48 h
[23] = system: Candida albicans; experiment: Antifungal activity against Candida albicans ATCC 90028 at 542.7 uM after 48 hrs by CLSI method; assay type: functional, organism-based; summary of the method: as §4
[24] = system: Aspergillus fumigatus; experiment: Antifungal activity against Aspergillus fumigatus ATCC 90906 at 542.7 uM after 48 hrs by CLSI method; assay type: functional, organism-based
[25] = system: Candida albicans; experiment: Antifungal activity against Candida albicans ATCC 32354 at 542.7 uM after 48 hrs by CLSI method; assay type: functional, organism-based; summary of the method: as §4
[26] = system: Trichophyton rubrum; experiment: Antifungal activity against Trichophyton rubrum ATCC 10218 at 542.7 uM after 5 days by CLSI method; assay type: functional, organism-based
[27] = system: Candida parapsilosis; experiment: Antifungal activity against Candida parapsilosis ATCC 22019 after 48 hrs by CLSI method; assay type: functional, organism-based; conditions: Lodderomyces parapsilosis, ATCC 22019, 48 h; summary of the method: as §6
[28] = system: Trichophyton rubrum; experiment: Antifungal activity against Trichophyton rubrum ATCC MYA-4438 by CLSI method; assay type: functional, organism-based; summary of the method: as §5
[29] = system: Pichia kudriavzevii; experiment: Antifungal activity against Candida krusei ATCC 6258 after 48 hrs by CLSI method; assay type: functional, organism-based; conditions: ATCC 6258, 48 h; summary of the method: as §4
[30] = system: Candida albicans; experiment: Antifungal activity against Candida albicans ATCC 60193 at 542.7 uM after 48 hrs by CLSI method; assay type: functional, organism-based; summary of the method: as §4
[31] = system: Trichophyton rubrum; experiment: Antifungal activity against Trichophyton rubrum ATCC 10218 by CLSI method; assay type: functional, organism-based; summary of the method: as §5
[32] = system: Trichophyton rubrum; experiment: Antifungal activity against Trichophyton rubrum ATCC MYA-4438 at 542.7 uM after 5 days by CLSI method; assay type: functional, organism-based
[33] = system: Candida albicans; experiment: Antifungal activity against Candida albicans assessed as inhibition of morphogenesis at 10 uM; assay type: functional, organism-based
[34] = system: Candida albicans; experiment: Antifungal activity against Fluconazole resistant Candida albicans isolate 17 at 542.7 uM after 48 hrs by CLSI method; assay type: functional, organism-based; summary of the method: as §3
[35] = system: Pichia kudriavzevii; experiment: Antifungal activity against Candida krusei ATCC 6258 at 542.7 uM after 48 hrs by CLSI method; assay type: functional, organism-based; summary of the method: as §6
[36] = system: Candida albicans; experiment: Antifungal activity against Candida albicans ATCC 200955 at 542.7 uM after 48 hrs by CLSI method; assay type: functional, organism-based; summary of the method: as §4
[37] = system: Aspergillus flavus; experiment: Antifungal activity against Aspergillus flavus ATCC 204304 at 542.7 uM after 48 hrs by CLSI method; assay type: functional, organism-based

C=CCCCCCCCCC(=O)O [UNDECYLENIC ACID]
IC50 [1]: 2700 nM | MFC [1]: 271 µM (≈ 50 µg/mL) | MIC [1]: 136 µM (≈ 25 µg/mL) | IC50 [2]: > 543 µM | Activity [3]: inactive | Activity [4]: inactive | IC50 [5]: > 543 µM | Activity [6]: inactive | IC50 [7]: > 543 µM | IC50 [8]: 379 µM | MIC [8]: 543 µM (≈ 100 µg/mL) | IC50 [9]: > 543 µM | IC50 [10]: 279 µM | MIC [10]: 543 µM (≈ 100 µg/mL) | IC50 [11]: > 543 µM | Activity [12]: inactive | Activity [13]: inactive | inhibition [14]: inactive | Activity [15]: inactive | Activity [16]: inactive | Activity [17]: inactive | Activity [18]: inactive | IC50 [19]: > 543 µM | IC50 [20]: > 543 µM | IC50 [21]: 25.3 µM | MFC [21]: 543 µM (≈ 100 µg/mL) | MIC [21]: 271 µM (≈ 50 µg/mL) | IC50 [22]: 415 µM | Activity [23]: inactive | Activity [24]: inactive | Activity [25]: inactive | Activity [26]: inactive | IC50 [27]: > 543 µM | IC50 [28]: 111 µM | MIC [28]: 543 µM (≈ 100 µg/mL) | IC50 [29]: > 543 µM | Activity [30]: inactive | IC50 [31]: 270 µM | MIC [31]: 543 µM (≈ 100 µg/mL) | Activity [32]: inactive | inhibition [33]: Active | Activity [34]: inactive | Activity [35]: inactive | Activity [36]: inactive | Activity [37]: inactive
